How the values were obtained:
[1] = Antioxidant activity assessed as DPPH radical scavenging activity after 10 mins; assay type: physicochemical
In short: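 Freshly prepared DPPH solution in test tubes; analogue solutions (1 mM–1 µM) added to a final volume of 2.25 mL. Absorbance read at 515 nm after 10 min. References prepared as 1 mM methanol stocks. IC50 calculated from at least three independent experiments.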

[2] = Toxicity in human MKN28 cells assessed as cell viability at 10 to 200 uM after 48 hrs by MTT assay; assay type: cell-based, MKN-28; settings: read-out: Activity
In short: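 MKN28 cells incubated under basal conditions with compounds (10–200 µM) for 1–48 h, with serum-free medium as control. Viability read by MTT assay. Mean ± SD from three separate experiments run in duplicate.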

[3] = Inhibition of xanthine oxidase in human MKN28 cells assessed as inhibition of xanthine oxidase-induced cell damage by measuring cell viability at 10 to 200 uM after 48 hrs by MTT assay; assay type: cell-based; settings: mkn-28, 48 h
In short: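 MKN28 cells pre-incubated with compounds (10–200 µM) for 1–48 h, washed, then exposed for 2 h to xanthine (1 mM) plus xanthine oxidase to induce oxidative stress. Controls were serum-free medium alone, and serum-free medium followed by X–XO. Viability read by MTT assay. Mean ± SD from three separate experiments run in duplicate.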

| Compound | IC50 [1] | viability at 48 h, up to 200 µM [2] | Activity [3] |
| --- | --- | --- | --- |
| COc1cc([C@H]2Oc3cc(-c4oc5cc(O)cc(O)c5c(=O)c4O)ccc3O[C@@H]2CO)ccc1O | 27 µM |  |  |
| COc1cc([C@H]2Oc3cc([C@H]4Oc5cc(O)cc(O)c5C(=O)[C@@H]4O)ccc3O[C@H]2COP(=O)([O-])OC2O[C@H](CO)[C@@H](O)[C@H](O)[C@H]2O)ccc1O.[Na+] (stereo partly specified) | 302 µM | 89.2% | 42.7% |
| COc1cc([C@H]2Oc3cc([C@H]4Oc5cc(O)cc(O)c5C(=O)[C@@H]4O)ccc3O[C@H]2COP(=O)([O-])OC2O[C@H](CO)[C@@H](O)[C@H](O)[C@@H]2O)ccc1O.[Na+] (stereo partly specified) | 108 µM | 89.5% | 42.3% |
| COc1cc([C@H]2Oc3cc([C@H]4Oc5cc(O)cc(O)c5C(=O)[C@@H]4O)ccc3O[C@H]2COP(=O)([O-])OC2O[C@H](CO)[C@H](O)[C@H](O)[C@H]2O)ccc1O.[Na+] (stereo partly specified) | 233 µM | 84.1% | 42.8% |
| COc1cc([C@H]2Oc3cc([C@H]4Oc5cc(O)cc(O)c5C(=O)[C@@H]4O)ccc3O[C@H]2COP(=O)([O-])OC2O[C@H](CO)[C@H](OC3O[C@H](CO)[C@H](O)[C@H](O)[C@H]3O)[C@H](O)[C@H]2O)ccc1O.[Na+] (stereo partly specified) | 155 µM | 91.8% | 48.4% |
| COc1cc(C2Oc3cc([C@H]4Oc5cc(O)cc(O)c5C(=O)[C@@H]4O)ccc3OC2CO)ccc1O (stereo partly specified) [SILIBININ] | 392 µM | 45.3% | 42.4% |

— ChEMBL document CHEMBL3352053, “New silibinin glyco-conjugates: synthesis and evaluation of antioxidant properties” (Bioorg Med Chem Lett, 2014)
